Assay [1] has as its target T1, Protein cereblon/3-hydroxy-3-methylglutaryl-coenzyme A reductase (Cricetulus griseus) (UniProt P00347+G3H338). The assay can be described thus: Protac activity at CRBN/HMGCR in Insig-1/Insig-2 deficient Chinese hamster SRD15 cells assessed as induction of HMGCR degradation at 0.01 to 1 uM after 16 hrs by immunoblotting analysis. In short, it runs like this: (§1)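 SRD15 cells treated with compound at varying concentrations for 16 h, final DMSO ≤0.1%; RIPA lysates (Lowry protein) immunoblotted for HMGCR, densitometry normalized to actin, DMSO set to 1; DC50 = concentration giving 50% loss versus DMSO, fitted to dose-response curve, mean of 3 independent experiments.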
(In general: In western blotting, separated proteins are transferred to a membrane and probed.)

Assay [2] deals with T2, Protein cereblon/3-hydroxy-3-methylglutaryl-coenzyme A reductase (Cricetulus griseus, UniProt P00347+G3H338).
T2 sequence (P00347 whole entry): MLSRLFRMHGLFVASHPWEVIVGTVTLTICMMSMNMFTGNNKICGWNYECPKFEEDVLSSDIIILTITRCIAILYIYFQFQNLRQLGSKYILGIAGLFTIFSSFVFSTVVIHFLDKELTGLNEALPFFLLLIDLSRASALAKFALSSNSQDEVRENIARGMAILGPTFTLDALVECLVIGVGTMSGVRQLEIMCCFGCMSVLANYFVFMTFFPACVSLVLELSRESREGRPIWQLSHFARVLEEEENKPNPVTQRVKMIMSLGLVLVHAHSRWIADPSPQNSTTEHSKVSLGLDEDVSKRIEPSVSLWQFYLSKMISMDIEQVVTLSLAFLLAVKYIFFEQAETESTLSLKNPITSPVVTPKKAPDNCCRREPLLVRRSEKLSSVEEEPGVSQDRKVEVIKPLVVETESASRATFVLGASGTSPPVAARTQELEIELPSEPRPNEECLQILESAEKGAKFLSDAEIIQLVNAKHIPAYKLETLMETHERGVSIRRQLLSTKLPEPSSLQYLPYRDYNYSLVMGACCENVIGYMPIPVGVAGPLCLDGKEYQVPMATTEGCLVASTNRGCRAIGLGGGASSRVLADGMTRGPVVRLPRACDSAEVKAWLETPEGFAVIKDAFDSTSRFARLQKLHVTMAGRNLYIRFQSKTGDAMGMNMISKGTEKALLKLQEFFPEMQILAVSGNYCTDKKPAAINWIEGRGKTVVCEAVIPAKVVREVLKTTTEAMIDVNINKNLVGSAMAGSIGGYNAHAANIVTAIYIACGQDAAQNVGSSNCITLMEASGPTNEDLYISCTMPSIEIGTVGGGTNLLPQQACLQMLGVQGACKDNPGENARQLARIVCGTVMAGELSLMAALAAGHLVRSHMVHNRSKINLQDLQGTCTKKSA
T2 sequence (G3H338 whole entry): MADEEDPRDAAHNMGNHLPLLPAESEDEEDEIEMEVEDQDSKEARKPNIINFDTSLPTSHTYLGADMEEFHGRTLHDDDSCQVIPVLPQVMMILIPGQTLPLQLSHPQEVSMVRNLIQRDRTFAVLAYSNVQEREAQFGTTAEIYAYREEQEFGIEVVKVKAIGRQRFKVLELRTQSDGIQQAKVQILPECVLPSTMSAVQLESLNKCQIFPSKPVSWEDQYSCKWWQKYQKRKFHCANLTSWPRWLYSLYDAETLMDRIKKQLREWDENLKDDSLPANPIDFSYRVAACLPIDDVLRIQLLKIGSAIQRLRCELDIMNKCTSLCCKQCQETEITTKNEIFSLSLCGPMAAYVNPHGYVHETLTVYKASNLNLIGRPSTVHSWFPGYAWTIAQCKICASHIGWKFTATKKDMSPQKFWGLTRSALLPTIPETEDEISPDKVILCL
The experiment in a line: Protac activity at CRBN/HMGCR in Insig-1/Insig-2 deficient Chinese hamster SRD15 cells assessed as induction of HMGCR degradation after 16 hrs by immunoblotting analysis. In short, it runs like this:
as §1

Assay [3] has as its target T3, Sterol regulatory element-binding protein 2 (Mus musculus) (UniProt Q3U1N2).
T3 sequence (whole entry): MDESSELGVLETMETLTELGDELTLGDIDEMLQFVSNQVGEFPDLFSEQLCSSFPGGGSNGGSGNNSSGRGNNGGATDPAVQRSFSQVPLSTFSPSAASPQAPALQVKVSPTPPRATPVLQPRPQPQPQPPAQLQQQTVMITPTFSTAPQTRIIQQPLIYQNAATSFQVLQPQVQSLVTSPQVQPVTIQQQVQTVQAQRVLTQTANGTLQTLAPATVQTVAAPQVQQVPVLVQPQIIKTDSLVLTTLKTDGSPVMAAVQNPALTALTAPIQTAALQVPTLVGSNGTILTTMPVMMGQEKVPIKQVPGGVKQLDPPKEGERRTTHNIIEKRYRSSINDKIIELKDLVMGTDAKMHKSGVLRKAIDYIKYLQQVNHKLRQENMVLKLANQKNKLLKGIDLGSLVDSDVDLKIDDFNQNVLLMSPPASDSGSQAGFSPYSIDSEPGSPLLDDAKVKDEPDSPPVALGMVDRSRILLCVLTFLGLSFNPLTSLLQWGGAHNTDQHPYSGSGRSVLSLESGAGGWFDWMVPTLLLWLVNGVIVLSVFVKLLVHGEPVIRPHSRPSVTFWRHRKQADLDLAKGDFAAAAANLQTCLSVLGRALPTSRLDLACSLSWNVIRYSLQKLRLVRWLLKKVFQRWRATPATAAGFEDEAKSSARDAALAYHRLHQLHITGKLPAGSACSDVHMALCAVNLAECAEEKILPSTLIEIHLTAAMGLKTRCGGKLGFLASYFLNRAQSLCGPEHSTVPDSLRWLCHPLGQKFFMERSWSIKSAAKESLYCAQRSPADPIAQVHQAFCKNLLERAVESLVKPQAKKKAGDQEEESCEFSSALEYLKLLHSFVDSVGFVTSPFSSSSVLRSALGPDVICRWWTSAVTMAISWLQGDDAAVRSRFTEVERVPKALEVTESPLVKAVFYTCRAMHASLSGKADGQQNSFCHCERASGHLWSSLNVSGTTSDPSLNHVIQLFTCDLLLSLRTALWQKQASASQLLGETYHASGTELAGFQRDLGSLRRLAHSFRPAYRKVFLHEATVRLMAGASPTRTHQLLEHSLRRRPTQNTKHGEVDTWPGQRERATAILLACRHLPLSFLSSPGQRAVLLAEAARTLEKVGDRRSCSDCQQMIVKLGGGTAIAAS
The experiment in a line: Activation of SREBP2 pathway in mouse primary hepatocytes assessed as increase in LDLR mRNA expression at 0.01 to 1 uM afer 16 hrs by quantitative real-time PCR analysis. It is filed as cell-based. In general terms: Real-time PCR tracks product formation cycle by cycle.

The target in assay [4] is T3, Sterol regulatory element-binding protein 2 (Mus musculus). The assay can be described thus: Activation of SREBP2 pathway in mouse primary hepatocytes assessed as increase in HMGCR mRNA expression at 0.01 to 1 uM afer 16 hrs by quantitative real-time PCR analysis. It is filed as cell-based.
The target of assay [5] is T1, Protein cereblon/3-hydroxy-3-methylglutaryl-coenzyme A reductase (Cricetulus griseus). The assay can be described thus: Protac activity at CRBN/HMGCR in Insig-1/Insig-2 deficient Chinese hamster SRD15 cells assessed as induction of HMGCR degradation at 3 uM after 16 hrs by immunoblotting analysis. In short, it runs like this:
as §1

Assay [6] has as its target T4, Thioredoxin domain-containing protein 11 (Homo sapiens) (UniProt Q6PKC3).
T4 sequence (whole entry): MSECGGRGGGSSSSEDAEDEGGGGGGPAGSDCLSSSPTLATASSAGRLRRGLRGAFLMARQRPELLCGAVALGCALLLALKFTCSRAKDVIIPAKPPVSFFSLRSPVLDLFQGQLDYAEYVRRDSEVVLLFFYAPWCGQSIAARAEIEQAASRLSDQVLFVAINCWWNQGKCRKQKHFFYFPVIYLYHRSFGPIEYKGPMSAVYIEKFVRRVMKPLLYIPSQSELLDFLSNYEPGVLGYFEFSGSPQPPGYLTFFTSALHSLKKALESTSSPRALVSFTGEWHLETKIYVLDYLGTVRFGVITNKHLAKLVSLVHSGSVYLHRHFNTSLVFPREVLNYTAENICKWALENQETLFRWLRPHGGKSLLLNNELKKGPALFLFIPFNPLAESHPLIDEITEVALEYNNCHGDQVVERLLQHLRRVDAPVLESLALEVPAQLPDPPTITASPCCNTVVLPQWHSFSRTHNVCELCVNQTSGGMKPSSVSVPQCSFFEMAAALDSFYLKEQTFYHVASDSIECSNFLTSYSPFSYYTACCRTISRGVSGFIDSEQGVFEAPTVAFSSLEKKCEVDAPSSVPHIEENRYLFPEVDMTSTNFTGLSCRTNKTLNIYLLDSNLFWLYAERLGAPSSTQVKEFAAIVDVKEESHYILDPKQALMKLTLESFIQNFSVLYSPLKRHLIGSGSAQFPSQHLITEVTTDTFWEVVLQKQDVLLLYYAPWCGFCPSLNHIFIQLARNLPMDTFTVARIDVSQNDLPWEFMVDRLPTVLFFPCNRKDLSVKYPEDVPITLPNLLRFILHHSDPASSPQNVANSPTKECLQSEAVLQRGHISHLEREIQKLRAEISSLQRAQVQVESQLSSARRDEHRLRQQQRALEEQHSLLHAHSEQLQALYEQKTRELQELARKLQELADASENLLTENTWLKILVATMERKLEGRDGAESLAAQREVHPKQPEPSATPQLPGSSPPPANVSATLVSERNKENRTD
The experiment in a line: Activation of TXNDC11 (unknown origin).

Assay [7] concerns Huh-7. The experiment in a line: Inhibition of cholesterol biosynthesis in human HuH7 cells preincubated for 14 hrs and followed by addition of 14C-acetate and measured after 2 hrs by TL method. The format is functional, cell-based. The method in brief:
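Sterol-depleted Huh7 cells (Medium B plus 5% lipoprotein-deficient serum) treated at varying concentrations for 14 h, pulse-labelled with ¹⁴C-acetate 1 μCi/μL for 2 h, washed, lysed in 0.1 M NaOH; lipids separated by TLC, ¹⁴C-cholesterol read by phosphorimager, DMSO set to 1.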

Active and inactive are the calls of the source. No cut-off for these calls is given here.

As a reminder, the DC50 is the concentration giving 50% degradation.

In the case of `C#CCCCOc1cccc(-c2c(C(=O)Nc3ccccc3)c(C(C)C)n(CC[C@@H](O)C[C@@H](O)CC(=O)O)c2-c2ccc(F)cc2)c1`, the outcome in assay [1] was inactive.
`CC(C)c1c(C(=O)Nc2ccccc2)c(-c2cccc(OCCCc3cn(CCCCCCCNc4cccc5c4C(=O)N(C4CCC(=O)NC4=O)C5=O)nn3)c2)c(-c2ccc(F)cc2)n1CC[C@@H](O)C[C@@H](O)CC(=O)O` (stereo partly drawn): the DC50 in assay [2] worked out at 200 nM. Further, the result in assay [3] and in assay [4] was Active.
As to `CC(C)c1c(C(=O)Nc2ccccc2)c(-c2cccc(OCCCc3cn(CCOCCOCCOCCOCCNc4ccc5c(c4)C(=O)N(C4CCC(=O)NC4=O)C5=O)nn3)c2)c(-c2ccc(F)cc2)n1CC[C@@H](O)C[C@@H](O)CC(=O)O` (stereo partly drawn), the 50% degradation concentration (DC50) in assay [2] was 300 nM. The result in assay [5] was inactive.
Consider `CC(C)c1c(C(=O)Nc2ccccc2)c(-c2ccccc2)c(-c2ccc(F)cc2)n1CC[C@@H](O)C[C@@H](O)CC(=O)O`, for which the fold change (FC) in assay [6] was 108. Moreover, the inhibition result in assay [7] is “Active”.
On to `C#CCCCCCOc1cccc(-c2c(C(=O)Nc3ccccc3)c(C(C)C)n(CC[C@@H](O)C[C@@H](O)CC(=O)O)c2-c2ccc(F)cc2)c1`, for which the result in assay [1] was inactive.
For the molecule `CC(C)c1c(C(=O)Nc2ccccc2)c(-c2cccc(OCCCc3cn(CCCCCCNc4cccc5c4C(=O)N(C4CCC(=O)NC4=O)C5=O)nn3)c2)c(-c2ccc(F)cc2)n1CC[C@@H](O)C[C@@H](O)CC(=O)O` (stereo partly drawn), in assay [2], the 50% degradation concentration (DC50) was 400 nM. Also, the outcome in assay [3] and in assay [4] was Active.
As for `C#CCCCCOc1cccc(-c2c(C(=O)Nc3ccccc3)c(C(C)C)n(CC[C@@H](O)C[C@@H](O)CC(=O)O)c2-c2ccc(F)cc2)c1`, the outcome in assay [1] was inactive.
Consider `CC(C)c1c(C(=O)Nc2ccccc2)c(-c2cccc(OCCCCCc3cn(CCCCCCCNc4cccc5c4C(=O)N(C4CCC(=O)NC4=O)C5=O)nn3)c2)c(-c2ccc(F)cc2)n1CC[C@@H](O)C[C@@H](O)CC(=O)O` (stereo partly drawn), for which the DC50 in assay [2] was determined as 400 nM. Also, the result in assay [3] and in assay [4] was Active.
On to `CC(C)c1c(C(=O)Nc2ccccc2)c(-c2cccc(OCCCCc3cn(CCOCCOCCOCCNc4cccc5c4C(=O)N(C4CCC(=O)NC4=O)C5=O)nn3)c2)c(-c2ccc(F)cc2)n1CC[C@@H](O)C[C@@H](O)CC(=O)O` (stereo partly drawn), for which the half-maximal degradation concentration (DC50) in assay [2] is more than 3000 nM.
For `CC(C)c1c(C(=O)Nc2ccccc2)c(-c2cccc(OCCCc3cn(CCOCCOCCOCCNc4ccc5c(c4)C(=O)N(C4CCC(=O)NC4=O)C5=O)nn3)c2)c(-c2ccc(F)cc2)n1CC[C@@H](O)C[C@@H](O)CC(=O)O` (stereo partly drawn), the DC50 in assay [2] was more than 3000 nM.
Turning to `CC(C)c1c(C(=O)Nc2ccccc2)c(-c2cccc(OCCCc3cn(CCCCCCOCCCc4cccc5c4CN(C4CCC(=O)NC4=O)C5=O)nn3)c2)c(-c2ccc(F)cc2)n1CC[C@@H](O)C[C@@H](O)CC(=O)O` (stereo partly drawn), the half-maximal degradation concentration (DC50) in assay [2] worked out at 500 nM.
Regarding `CC(C)c1c(C(=O)Nc2ccccc2)c(-c2cccc(OCCCCc3cn(CCCCCCCNc4cccc5c4C(=O)N(C4CCC(=O)NC4=O)C5=O)nn3)c2)c(-c2ccc(F)cc2)n1CC[C@@H](O)C[C@@H](O)CC(=O)O` (stereo partly drawn), the DC50 in assay [2] turned out to be 300 nM. The outcome in assay [3] and in assay [4] was Active.
Take `C#CCOc1cccc(-c2c(C(=O)Nc3ccccc3)c(C(C)C)n(CC[C@@H](O)C[C@@H](O)CC(=O)O)c2-c2ccc(F)cc2)c1`: the result in assay [1] was inactive.

These data come from ChEMBL document CHEMBL4602720, “Degradation versus Inhibition: Development of Proteolysis-Targeting Chimeras for Overcoming Statin-Induced Compensatory Upregulation of 3-Hydroxy-3-methylglutaryl Coenzyme A Reductase” (J Med Chem, 2020).
